HSF1 inhib – HSF1 inhibition; NIH3T3-HGL HSE-luciferase, MG132-induced, luminescence 8 h; hits give low values; activity change, negative = inhibition, % at 7.5 µM (by protocol); 0.77% of 300,000 active;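 active means more than half of replicate wells show activity change below -50%, luminescence cut by over half; inconclusive means some wells, but at most half, below -50%; inactive means no replicate well below -50%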;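 further: luciferase reports HSF-1 transcriptional activity via heat shock element; 0% = median of DMSO wells and -100% = zero luminescence signal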
Hsp70 act – switches on Hsp70 transcription. HeLa Hsp70 promoter luciferase reporter, luminescence; scaled: vehicle 0, proteasome-inhibitor control 100%. activation, % at 10 µM. 0.04% of 200,000 active. AID 1203;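 active means activation above the mean across all tested compounds plus 3 SD, cutoff set per campaign, cut at about 5.5% in these data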;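 further: 100% = MG132 at 30 µM as the positive control and 0% = DMSO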
PolyA inhibitor – blocks polyadenylation in yeast reporter cells. activity score, % at 12 µM. 0.02% of 300,000 active. S. cerevisiae SKY197-pL101 polyadenylation reporter, beta-gal luminescence; efflux-impaired pdr1/pdr3 knockout yeast; score 100 = 6 SD above DMSO;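 active means lowest replicate activity score at least 50, where 100 means six control SD above control mean; inconclusive means lowest score under 50 but half or more replicates reach 50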;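 further: yeast exposed to compound for 9 h at 30 °C; higher score means more reporter readthrough which indicates perturbed polyadenylation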
PERK inhibitor – inhibitors of human PERK kinase | Q9NZJ5 | CHO PERK-DD fusion, SEAP luminescence translation reporter | inhibition, % at 5.6 µM | 0.17% of 220,000 active | AID 1416;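 active means inhibition above the mean inhibition of all tested compounds plus 3 SD, set separately per screening campaign, cut at about 2.9% in these data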;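 further: PERK kinase domain activated by AP20187 dimerizer at 100 nM; 0% = DMSO with dimerizer and 100% = rapamycin at 8.4 µM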
STAT3 act – STAT3 signaling activation | U3A cells, IL-6 STAT3-luciferase reporter, luminescence; 100% = signal with IL-6 EC80 alone | activation (% of control), % at 5.6 µM | 0.91% of 190,000 active | AID 871;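 active means activation above the screen-wide mean of compound activation plus 3 SD, cut at about 130% in these data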;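 further: 0% = background luminescence of wells with medium and substrate only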
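Material: human STAT1-deficient U3A cells with stable STAT3-luciferase reporter / Probe or stimulus: IL-6 stimulus at 33 ng/mL final / Schedule: 1 h compound pre-exposure, 6 h IL-6 stimulation, 37 °C / Technique: luminescence / Read-out basis: percent of IL-6-only median luminescence / Control set: IL-6-only high control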
AHR act – activates the human aryl hydrocarbon receptor | AHR-responsive luciferase reporter cells, luminescence | activation, % at 5 µM | AID 2796 | 2.5% of 320,000 active | P35869; in the data active means activation above about 47%;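 further: 0% = vehicle wells and 100% = reference agonist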
Numbers without * were called inactive; ? = inconclusive; · = no result given. The list is not random: actives were taken first. Their share in the collection is about 3.6%.

SMILES	HSF1 inhib	Hsp70 act	PolyA inhibitor	PERK inhibitor	STAT3 act	AHR act
O=C(O)C1CCCCC1C(=O)Nc1cccc(C(=O)N2CCCCC2)c1 (configuration not stated)	-56*	0	17	1	91	0
COc1ccc(C2=NOC3(CC(=O)N(c4ccc(F)cc4)C3=O)C2)cc1 (configuration not stated)	0	·	-9	-1	·	-1
Cn1ccnc1C(=O)Cc1ccc([N+](=O)[O-])cc1	-2	·	-6	·	·	0
O=C(COC(=O)c1cc(S(=O)(=O)N2CCCC2)ccc1O)Nc1ccccc1Br	·	·	·	·	·	0
Oc1[nH]c2ccccc2c1N=Nc1cccc(Cl)c1	37	·	-16	·	·	41
Cc1cccc(NC(=O)CSc2nnc(C3CC3)n2CC2CCCO2)c1C (configuration not stated)	0	·	12	·	·	-1
CCCOc1ccc(CSCCNC(=S)Nc2ccccc2)cc1	-2	0	-19	0	97	90*
COc1cccc2c1C(CO)N1C(C#N)C3CC(C(=O)O)C(C1C2)N3C (configuration not stated)	·	·	·	3.7*	·	-3
O=C(NCC1CCCO1)c1onc(CSc2ccc(Cl)cc2)c1C(=O)O (configuration not stated)	-61*	0	9	3	98	0
CCC/C(=N/NC(=O)c1ccc2c(c1)OCO2)c1cccs1	2	0	-5	2	108	64*
COc1cc2c(cc1OC)-c1cc(Nc3ccc4c(c3)OCCO4)nc(=O)n1CC2	-72*	0	15	1	87	-6
CCOC(=O)C(Nc1ccc2ccccc2c1)C(=O)OCC	42	0	-7	1	136*	37
NCC(c1ccccc1Cl)c1c[nH]c2ccccc12 (configuration not stated)	0	·	-3	·	·	57*
O=C(COC(=O)/C=C/c1ccc(C(F)(F)F)cc1)NCC1CCCO1 (configuration not stated)	1	·	12	·	·	-1
CCN(CCN(C)C)C(=O)C1CCN(S(=O)(=O)c2c(C)noc2/C=C/c2ccccc2F)CC1	0	·	-5	·	·	-1
CCC(Cc1ccccc1)NS(=O)(=O)c1csc(C(N)=O)c1 (configuration not stated)	-7	·	5	·	·	12
OCCN(CCO)Cc1ccc(Br)cc1	21	0	4	0	99	63*
COc1ccccc1NC(=O)CSc1nnc(CCC(=O)Nc2ccccc2F)n1C	-10	·	1	3.9*	·	2
CCOC(=O)Cc1c(C)nc2c(-c3ccccc3)cnn2c1C	25	0	10	-1	98	54*
c1ccc2c(c1)-c1cccc3c1c-2cc1ccccc13	·	·	·	·	·	102*
O=C1Nc2ccccc2O/C1=C\c1ccccc1	3	·	13	·	·	61*
O=C(Nc1cccc([N+](=O)[O-])c1)C1CCN(C(=O)Cc2ccccc2)CC1	-1	·	-21	·	·	5
O=C(COC(=O)CNC(=O)c1ccccc1)NCCNC(=O)COC(=O)CNC(=O)c1ccccc1	·	·	·	·	·	-2
CC(NC(=O)c1ccc2c(c1)OCO2)c1ccccc1 (configuration not stated)	-71*	·	9	·	·	13
COCCn1nnnc1SCC(=O)Nc1ccc2c(c1)OCO2	6	0	5	1	98	68*
SMILES	HSF1 inhib	Hsp70 act	PolyA inhibitor	PERK inhibitor	STAT3 act	AHR act
Cc1ccc(OCc2cc(C(=O)N(C)CCc3nc4ccccc4[nH]3)no2)cc1C	-88*	·	-4	·	·	·
COc1ccc2nc(-c3ccc(F)cc3)sc2c1	-33	·	-8	·	·	5
CCN(CC)c1ccc(/C=N/NC(=O)c2ccc(Br)o2)cc1	18	0	?	0	107	88*
Cc1nc(N)sc1N=Nc1ccc(Br)cc1	3	2	-30	0	115	146*
COc1ccc(C(C(=O)NC(C)(C)C)N(C(=O)Cn2nnc3ccccc32)c2cccc(C(C)=O)c2)cc1O (configuration not stated)	6	·	11	0	·	2
CC(=O)c1c(-c2ccc(Cl)cc2Cl)noc1C	-57*	·	-1	1	·	-1
CCCCc1nc2ccccc2c(NC(=O)CN2CCCC2)c1CCC	-2	0	-9	-1	103	2
Cc1ccc(NC(=O)c2sc3ccccc3c2Cl)nc1	-1	0	1	2	66	7
CCN1C[C@@H]2[C@@H]3C(=O)N(Cc4ccccc4)C(=O)[C@@H]3[C@](CC)(C1=O)N2C(=O)c1ccc(C(F)(F)F)cc1	·	·	·	·	·	2
CC(=O)N1CCc2[nH]c3ccccc3c2C1	4	0	-9	3.3*	95	6
Clc1ccc(/C=N/Nc2ncnc3nc[nH]c23)cc1	19	·	-1	0	·	66*
COc1cccc2c(N/N=C/c3ccc(O)c(O)c3)cc(C)nc12	9	·	4	·	·	10
CN(Cc1ccccc1)C(=O)c1[nH]cnc1C(=O)N[C@@H](Cc1ccccc1)C(=O)OC(C)(C)C	4	·	16	·	·	-4
Clc1ccc(-c2nc3n(n2)Cc2ccccc2-3)cc1	26	0	-27	1	96	74*
Cc1ccc(S(=O)(=O)N2CCOCC2)cc1NC(=O)CSCc1c(C)noc1C	·	·	·	·	·	18
O=C(c1cnn2c(C(F)(F)F)cc(-c3ccccc3)nc12)N1CCCCC1c1cccnc1 (configuration not stated)	4	0	-11	0	105	50*
Oc1ccc(Br)cc1-c1cc(-c2ccccc2F)[nH]n1	1	0	-14	1	134*	56*
CCOC(=O)c1csc(Nc2nc3ccc(F)cc3s2)n1	15	0	-3	-1	96	31
CCOC(=O)N1CCN(C(=O)CCS(=O)(=O)c2ccc3c(c2)CC(C)N3C(=O)CC)CC1 (configuration not stated)	-5	·	-1	·	·	1
COc1ccc2nc(-c3ccccc3)[nH]c2c1	4	0	10	0	74	15
Cc1noc(C)c1C(=O)Nc1sc(C)c(-c2ccccc2)c1C#N	-5	0	-8	0	98	21
O=S(=O)(c1ccc(-c2ccccn2)s1)N1CCC2(CC1)OCCO2	-8	·	5	0	·	1
CC1CN(C)CCC1OC(=O)c1ccccc1 (configuration not stated)	-11	·	1	·	·	·
CSCC[C@H](NC(=O)C1CCN(S(=O)(=O)c2ccccc2)CC1)C(=O)NC1CC1	-71*	·	8	·	·	-2
CC(=O)Nc1nn(C)c2nc3cc(C)ccc3cc12	-4	1	-11	0	86	71*
COc1ccccc1N1CCN(C(=O)CN2C(=O)c3ccccc3S2(=O)=O)CC1	-5	·	-19	0	·	4

From PubChem
